Our source for the Km and Ki values is ChEMBL document CHEMBL1122364, “Preparation of 2-amino-4(3H)-oxopyrimido[5,4-b] [1,4]thiazines (5-thiapterins) and their evaluation as cofactors for phenylalanine hydroxylase” (J Med Chem, 1983).

System in one test: not listed separately
The test is described as follows: Michaelis-Menten constant was determined for the compound.
The Km is the concentration of substrate that gives half-maximal velocity. For `Nc1nc(O)c2c(n1)NCCN2`, the Km was determined as 130 µM.
For `CC1CNc2nc(N)[nH]c(=O)c2N1` (stereo unspecified), the Km worked out at 40 µM.
`Nc1nc(O)c2c(n1)NCC(c1ccccc1)N2` (stereo unspecified): the Km was 3 µM.

The target in another test is T1, Phenylalanine-4-hydroxylase (Rattus norvegicus, UniProt P04176).
T1 sequence (P04176 whole entry): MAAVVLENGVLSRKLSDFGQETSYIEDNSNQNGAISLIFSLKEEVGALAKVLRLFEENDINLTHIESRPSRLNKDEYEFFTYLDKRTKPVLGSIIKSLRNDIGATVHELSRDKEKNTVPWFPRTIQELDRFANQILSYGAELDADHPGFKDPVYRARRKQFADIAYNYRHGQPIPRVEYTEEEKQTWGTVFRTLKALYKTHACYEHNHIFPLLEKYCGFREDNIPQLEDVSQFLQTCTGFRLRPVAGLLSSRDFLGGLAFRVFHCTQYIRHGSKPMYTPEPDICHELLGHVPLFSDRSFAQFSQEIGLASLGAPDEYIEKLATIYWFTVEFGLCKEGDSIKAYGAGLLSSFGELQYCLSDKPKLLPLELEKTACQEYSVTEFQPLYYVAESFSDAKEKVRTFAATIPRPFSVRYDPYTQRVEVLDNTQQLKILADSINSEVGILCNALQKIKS
The test is described as follows: Tested for competitive binding inhibition against phenylalanine hydroxylase in rat liver. The gist of the method: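 Initial rate of tyrosine formation followed at 25 °C as the rise in absorbance at 275 nm. The cofactor was 6-MePH₄ at 12.5–50 μM.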
What is called Ki is the dissociation constant of the complex between target and ligand, obtained from inhibition or displacement. Read a low Ki as tighter binding. In turn, `CC1CNc2nc(N)[nH]c(=O)c2S1` (stereo unspecified) had a Ki of 36 µM. This lies in the double-digit micromolar range.
For `CC1CNc2nc(N)nc(O)c2[S+]1[O-]` (stereo unspecified), the Ki was 125 µM. Against the preceding compound, the Ki is about 3.5-fold higher.
Compound `Nc1nc2c(c(=O)[nH]1)SC(c1ccccc1)CN2` (stereo unspecified) showed a Ki of 0.2 µM.
For the compound `Nc1nc(O)c2c(n1)NCC[S+]2[O-]` (stereo unspecified), the Ki came to 400 µM.
Same read-out and setting: under `Nc1nc(O)c2c(n1)SCC(c1ccccc1)N2` (stereo unspecified) stands 500 µM.
On to `Nc1nc(O)c2c(n1)NCC(c1ccccc1)[S+]2[O-]` (stereo unspecified), for which the affinity, expressed as Ki, was 7 µM. This Ki is about 71-fold lower than that of the compound before.
Regarding `Nc1nc(O)c2c(n1)NCCS2`, affinity was put at a Ki of 85 µM. Compared with the last compound, the Ki is about 12-fold higher.
Still for that read-out and setting: under `Nc1nc(N)c(Sc2ccccc2)c(O)n1` stands 4.7 µM.
